Reference: ChEMBL document CHEMBL2202989, “New adamantane phenylalkylamines with σ-receptor binding affinity and anticancer activity, associated with putative antagonism of neuropathic pain” (J Med Chem, 2012)
pIC50: −log10 of the molar value.

Key:
DU-145 = experiment: Antitumor activity against human DU145 cells xenografted in SCID mouse assessed as tumor growth inhibition at 20 mg/kg, ip administered once a week for two cycles measured after 2 cycles relative to control; type: functional; details: DU-145, ip, route intraperitoneal, read-out: TGI
Method in brief: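 DU145 xenografts were grown in SCID mice from 10^6-cell inocula, with at least 30 animals in total. Treatment started ip at a mean tumor volume of about 100 mm3. The test agent was given in 5% Tween 80; paclitaxel was dissolved in Cremophor and diluted in saline. Caliper volumes were taken twice weekly and %ΔT/ΔC calculated; two-tailed t test.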

PC-3 [1] = experiment: Antitumor activity against human PC3 cells xenografted in SCID mouse assessed as bone metastasis at 20 mg/kg, ip administered once a week for two cycles measured after 2 cycles relative to control; type: functional; details: route intraperitoneal
Method in brief: (§1)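 PC3 xenografts were grown in SCID mice (10^6 cells per inoculum), 14 mice (28 tumors) per group, dosed ip from about 100 mm3. The test agent was given in 5% Tween 80; paclitaxel was given in Cremophor diluted in saline, with a vehicle of 1:1 ethanol/Cremophor diluted 1:3 in saline. Volume and %ΔT/ΔC were derived from caliper readings twice weekly. Occurrence of primary tumors and of axillary and bone metastases was scored (n = 7). Two-tailed t test.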

PC-3 [2] = experiment: Antitumor activity against human PC3 cells xenografted in SCID mouse assessed as axillary metastasis at 20 mg/kg, ip administered once a week for two cycles measured after 2 cycles relative to control; type: functional; details: route intraperitoneal; method in brief: as §1
PC-3 [3] = experiment: Antitumor activity against human PC3 cells xenografted in SCID mouse assessed as primary tumor occurrence at 20 mg/kg, ip administered once a week for two cycles measured after 2 cycles relative to control; type: functional; details: route intraperitoneal; method in brief: as §1
PC-3 [4] = experiment: Antitumor activity against human PC3 cells xenografted in SCID mouse assessed as tumor growth inhibition at 20 mg/kg, ip administered once a week for two cycles measured after 2 cycles relative to control; type: functional; details: PC-3, ip, route intraperitoneal, read-out: TGI; method in brief: as §1
BXPC-3 [5] = experiment: Antitumor activity against human BxPC3 cells xenografted in SCID mouse assessed as tumor growth inhibition at 10 mg/kg, ip administered 5 times a week for one cycle relative to control; type: functional; details: BXPC-3, ip, route intraperitoneal, read-out: TGI
HCT-116 = experiment: Growth inhibition of human HCT116 cells after 48 hrs by SRB assay; type: functional; details: HCT-116, 48 h
Method in brief: (§2)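 Cells grown in RPMI 1640 with 5% heat-inactivated FCS, 2 mM L-glutamine and antibiotics, 37 °C, 5% CO2. Seeded at 3500–30000 cells/well and left 24 h before dosing. DMSO solutions added at 10-fold dilutions from 100 to 0.01 μM for 48 h. Cells TCA-fixed and SRB-stained, absorbance read at 540 nm; GI50 derived against the time-zero plate.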

BXPC-3 [6] = experiment: Growth inhibition of human BxPC3 cells after 48 hrs by SRB assay; type: functional; details: BXPC-3, 48 h; method in brief: as §2
[7] = (§3) Growth inhibition of human NHDF cells after 48 hrs by SRB assay; type: cell-based; details: NHDF cells; method in brief: as §2
NHDF = experiment: as §3; type: cell-based; details: nhdf, 48 h; method in brief: as §2
[8] = Displacement of [3H]batrachotoxin benzoate from Na+ channel after 60 mins by liquid scintillation counting
Method in brief: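 Na+ channel site 2 binding: vesicle preparation (150−500 μg protein) incubated 60 min with 20−25 nM [3H]BTX-B and 50 μg Leiurius quinquestriatus venom. Buffer was 130 mM choline chloride, 50 mM HEPES/Tris pH 7.4, glucose, MgSO4, KCl, BSA. Filtered on GF/C with cold washes; scintillation counting. Nonspecific binding defined with 250 μM veratridine.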

U-251 = experiment: Growth inhibition of human U251 cells after 48 hrs by SRB assay; type: functional; details: U-251, 48 h; method in brief: as §2
[9] = target: Sigma non-opioid intracellular receptor 1 (Homo sapiens, UniProt Q99720); experiment: Displacement of [3H]-(+)-pentazocine from sigma 1 receptor in human Jurkat cell membrane; type: cell membranes
Method in brief: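 Jurkat cell membranes incubated with 8 nM [3H](+)-pentazocine and a range of test concentrations for 2 h at 22 °C in Tris-HCl buffer, pH 7.4. Nonspecific binding defined with 10 μM haloperidol. Run in triplicate.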

[10] = Displacement of [3H]1,3-di-otolylguanidine from sigma 2 receptor in rat cerebral cortex membranes; type: cell membranes, Membrane
Method in brief: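 Rat cerebral cortex membranes incubated with 5 nM [3H]DTG plus 300 nM (+)-pentazocine to mask σ1 sites, together with a range of test concentrations, 2 h at 22 °C in Tris-HCl, pH 7.4. Nonspecific binding defined with 10 μM haloperidol.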

MCF7 = experiment: Growth inhibition of human MCF7 cells after 48 hrs by SRB assay; type: functional; details: MCF7, 48 h; method in brief: as §2
MIA PaCa-2 = experiment: Growth inhibition of human MIAPaCa2 cells after 48 hrs by SRB assay; type: functional; details: MIA PaCa-2, 48 h; method in brief: as §2
BXPC-3 [11] = experiment: Antitumor activity against human BxPC3 cells xenografted in SCID mouse assessed as tumor growth inhibition at 70 mg/kg, ip administered twice a week for three cycles measured after 3 cycles relative to control; type: functional; details: BXPC-3, ip, route intraperitoneal, read-out: TGI
Method in brief: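 BxPC3 xenografts were grown in SCID mice from inocula of 10^6 exponentially growing cells, with 10 mice (20 tumors) per group. Treatment started ip once tumors averaged about 100 mm3. The test agent was given in 5% Tween 80 and gemcitabine in water for injection. Tumor volume was measured by caliper twice weekly and %ΔT/ΔC was computed; two-tailed Student's t test.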

[12] = read-out: LC50 (the source's name)

Chain of Sigma non-opioid intracellular receptor 1 (Q99720 whole entry): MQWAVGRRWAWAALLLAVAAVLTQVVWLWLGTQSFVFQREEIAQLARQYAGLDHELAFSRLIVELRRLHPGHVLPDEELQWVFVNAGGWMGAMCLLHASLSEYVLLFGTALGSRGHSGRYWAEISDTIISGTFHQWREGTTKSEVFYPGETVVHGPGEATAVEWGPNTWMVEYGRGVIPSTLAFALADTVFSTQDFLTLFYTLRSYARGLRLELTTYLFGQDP

## CC(=O)O[C@H]1C(=O)[C@@]2(C)[C@H]([C@H](OC(=O)c3ccccc3)[C@]3(O)C[C@H](OC(=O)[C@H](O)[C@@H](NC(=O)c4ccccc4)c4ccccc4)C(C)=C1C3(C)C)[C@]1(OC(C)=O)CO[C@@H]1C[C@@H]2O [PACLITAXEL]
DU-145
  inhibition in vivo at 20 mg/kg: 26.6%
PC-3 [1]
  Activity: 86%
PC-3 [2]
  Activity: 14%
PC-3 [3]
  Activity: 100%
PC-3 [4]
  inhibition in vivo at 20 mg/kg: 79.1%

## Nc1ccn([C@@H]2O[C@H](CO)[C@@H](O)[C@@H]2O)c(=O)n1 [CYTARABINE]
BXPC-3 [5]
  inhibition in vivo at 10 mg/kg: 23.8%

## c1ccc(CN2CCN(CCCc3ccc(C(c4ccccc4)C45CC6CC(CC(C6)C4)C5)cc3)CC2)cc1 (stereo not given)
HCT-116
  GI50: 7.72 µM
  TGI: 39.7 µM
HCT-116; [12]
  CC50: 82.9 nM
BXPC-3 [6]
  GI50: 36.8 µM
  LC50: 100 nM
  TGI: 100 µM
[7]
  GI50 at 48 h: 39.5 µM
NHDF
  LC50: 100 µM
  TGI: 100 µM
[8]
  pIC50: 7.94
U-251
  GI50: 36.4 µM
  TGI: 79.1 µM
U-251; [12]
  CC50: 100 nM
[9]
  pIC50: 7.44
[10]
  pIC50: 7.55
MCF7
  GI50: 6.76 µM
  TGI: 61.7 µM
MCF7; [12]
  CC50: 100 nM

## Nc1ccn([C@@H]2O[C@H](CO)[C@@H](O)C2(F)F)c(=O)n1 [GEMCITABINE]
MIA PaCa-2
  GI50: 35.8 µM
  TGI: 100 µM
MIA PaCa-2; [12]
  CC50: 100 nM
BXPC-3 [6]
  GI50: 3.64 µM
  TGI: 9.05 µM
BXPC-3 [11]
  inhibition in vivo at 70 mg/kg: 38.1%
